Source: PubChem BioAssay
MEKK2 mut-MEK5 – signal of MEK5 binding to mutant human MEKK2 PB1 domain. bead flow cytometry, Alexa488-MEK5 binding to MEKK2 mutant. percent response, % at 10 µM. 0.35% of 290,000 active; in the data active means percent response above about 24%, passing the limit was not always enough
UBC13 polyUb – inhibitors of human UBC13 polyubiquitin chain formation. P61088. TR-FRET. inhibition, % at 20 µM. 0.47% of 330,000 active. AID 485273; in the data active means inhibition above about 45%, passing the limit was not always enough
MEKK3 PB1 HTS – raises or lowers MEK5 binding to the human MEKK3 PB1 domain. Q99759. bead-based flow cytometry, Alexa488-MEK5 binding to MEKK3; actives lie on both sides; 0 = blocked by unlabeled MEK5, 100 = vehicle. binding response (% of control), % at 10 µM. 1.4% of 290,000 active;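 active means binding response more than 3 SD above or below the average of its plate-row segment, actives on both sides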;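 further: Alexa488 bead fluorescence after subtracting the streptavidin-only scavenger bead signal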
Target sequence (Q99759 whole entry, looked up, the tested form may be a part): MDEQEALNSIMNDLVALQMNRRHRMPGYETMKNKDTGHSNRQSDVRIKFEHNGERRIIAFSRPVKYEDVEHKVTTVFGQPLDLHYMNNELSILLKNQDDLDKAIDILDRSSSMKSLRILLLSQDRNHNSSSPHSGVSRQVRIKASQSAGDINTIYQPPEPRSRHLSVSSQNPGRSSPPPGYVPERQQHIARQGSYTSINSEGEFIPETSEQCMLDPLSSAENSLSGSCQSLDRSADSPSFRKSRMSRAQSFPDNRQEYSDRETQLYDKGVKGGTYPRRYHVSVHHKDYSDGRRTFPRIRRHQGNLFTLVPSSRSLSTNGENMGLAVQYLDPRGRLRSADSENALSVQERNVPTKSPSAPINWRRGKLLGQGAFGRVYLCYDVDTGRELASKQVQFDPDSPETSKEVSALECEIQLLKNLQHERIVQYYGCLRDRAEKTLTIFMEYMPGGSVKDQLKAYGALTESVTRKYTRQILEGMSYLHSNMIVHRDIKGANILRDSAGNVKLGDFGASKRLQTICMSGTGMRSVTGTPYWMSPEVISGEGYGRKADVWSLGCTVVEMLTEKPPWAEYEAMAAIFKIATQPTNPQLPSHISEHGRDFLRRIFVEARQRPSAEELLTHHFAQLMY
MEKK2 WT-MEK5 – raises or lowers MEK5 binding to wildtype human MEKK2 PB1 domain; Q9Y2U5; bead flow cytometry, Alexa488-MEK5 binding to MEKK2 WT; actives lie on both sides; binding response (% of control), % at 10 µM; 1.1% of 290,000 active; in the data active means binding response below about 67% or above about 130%
Apaf-1 inh – inhibitors of human Apaf-1 apoptosome; 0.71% of 330,000 active; O14727; reconstituted apoptosome caspase-3 activity, DEVD-Rh110 fluorescence; inhibition, % at 20 µM; AID 489030; active means inhibition of at least 40% at 20 µM
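Assay system – apoptosome proteins · Medium – Hepes buffer, pH 7.5 · Also added – cytochrome c with DEVD-Rh110 · Timing – 30 min compound preincubation, 50 min activation, room temperature · Detection – Rh110 fluorescence, excitation 480 nm, emission 540 nm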
MEKK2wt confirm – raises or lowers MEK5 binding to wildtype human MEKK2, retest; shares compounds with MEKK3 PB1 HTS; bead flow cytometry, Alexa488-MEK5 binding to MEKK2 WT; actives lie on both sides; binding response (% of control), % at 10 µM; 2.4% of 5,900 active; AID 1892; in the data active means binding response below about 16% or above about 210%; inactive means in between
MEKK2mut-MEK5 – signal of MEK5 binding to mutant human MEKK2, retest. shares compounds with MEKK3 PB1 HTS. bead flow cytometry, Alexa488-MEK5 binding to MEKK2 mutant. percent response, % at 10 µM. 2% of 5,900 active; in the data active means percent response mostly above about 71%, no sharp cut-off; inactive means mostly below about 38%;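 further: higher means compound restores mutant binding toward wildtype level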
MEKK3-MEK5 inh – confirmation of inhibitors of MEK5 binding to human MEKK3; shares compounds with MEKK3 PB1 HTS; bead flow cytometry, Alexa488-MEK5 binding to MEKK3; stronger effect = lower value; binding response (% of control), % at 10 µM; 1.8% of 5,900 active; AID 1894;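 active means binding response below 72% of control, or above a set upper limit, though filed actives all read lower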
Casp3 UBC13 ctr – inhibits human caspase-3 in UBC13 counter-screen | shares compounds with UBC13 polyUb | Recombinant caspase-3, Caspase-Glo 3/7 luminescence, 60 min | inhibition, % at 20 µM | 4% of 1,400 active;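 active means mean inhibition across replicates above about 26%, limit read from the data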
UBC13 confirm – confirmation of human UBC13 polyubiquitin inhibitors | shares compounds with UBC13 polyUb | UBC13 polyubiquitination, TR-FRET, biochemical | inhibition, % at 10 µM | 68% of 1,400 active; in the data active means inhibition above about 45%
Apaf-1 inh conf – Apaf-1 inhibition, single-dose confirmed | shares compounds with Apaf-1 inh | reconstituted apoptosome, caspase-3 DEVD-Rh110 fluorescence | inhibition, % at 20 µM | 25% of 1,800 active;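 active means mean inhibition of at least 40% at 20 µM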
Rh110 quench – interferes with Rh110 fluorescence, flagging false Apaf-1 inhibitors. Rh110 fluorescence interference, quenched caspase reaction. AID 504615. activation (fluorescence interference), % at 20 µM. shares compounds with Apaf-1 inh. 1,800 tested, under 10 active;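 active means signal rise of 40% or more at 20 µM, treated as a fluorescence artifact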
Apaf1 inh interf – shows fluorescence interference in the Apaf-1 inhibitor assay format; shares compounds with Apaf-1 inh; fluorescence interference counterscreen, Apaf-1 assay format; IC50, µM; 460 tested, under 10 active; AID 588538; call rule not given here
A number is an active result; - = inactive; . = no result given; [ ] = remark or other dose. Compounds with a hit are over-represented: about 2.9% of the library has one in this group of screens.

SMILES | MEKK2 mut-MEK5 | UBC13 polyUb | MEKK3 PB1 HTS | MEKK2 WT-MEK5 | Apaf-1 inh | MEKK2wt confirm | MEKK2mut-MEK5 | MEKK3-MEK5 inh | Apaf-1 inh conf | Rh110 quench | others
COc1ccc(CN2CCN(C(c3ccc(F)cc3)c3ccc(F)cc3)CC2)c(OC)c1OC | - | - | - | 183 | 48 | - | - | - | - | -
C#CCOCCOCCOCCNc1nc(N2CCN(C(=O)[C@H](Cc3cc4ccccc4[nH]3)n3cc([C@@H](N)CC(C)C)nn3)CC2)nc(N2CCN(C(=O)[C@H](Cc3cc4ccccc4[nH]3)n3cc([C@@H](N)CC(C)C)nn3)CC2)n1 | 112 | 106 | - | 258 | 71 | 289 | 132 | - | - | - | Casp3 UBC13 ctr=-;UBC13 confirm=105
CCCCCc1cc(=O)oc2c(C(CCN3CCCC(C)C3)c3ccc(N(C)C)cc3)c(OC)cc(OC)c12 (centres undefined) | 50 | - | - | 149 | 68 | - | - | - | - | -
Cc1cccc[n+]1CC(=O)c1ccc(NC(=O)c2ccccc2)cc1 | - | - | - | - | - | . | . | . | . | .
Cc1cc(N2O[C@H]3C=C[C@@H]2C3)no1 | . | . | . | . | - | . | . | . | . | .
COc1ccc(NC(=O)COC(=O)Cc2c(F)cccc2Cl)cc1OC | . | - | . | . | - | . | . | . | . | .
Cc1ccc2nc(-c3ccc(NC(=S)NC4CC(C)(C)NC(C)(C)C4)cc3)sc2c1 | 74 | 91 | - | 235 | 50 | 218 | 90 | - | 42 | - | Casp3 UBC13 ctr=-;UBC13 confirm=96;Apaf1 inh interf=-
CCN(CC)CCOC(=O)c1ccc(N/C=C(/C#N)c2nc(-c3cc4ccccc4oc3=O)cs2)cc1 | - | 114 | 15[inhibitor] | 36[inhibitor] | 54 | 14[inhibitor] | - | 13 | 61 | - | Casp3 UBC13 ctr=-;UBC13 confirm=132;Apaf1 inh interf=-
O=C(Cn1cc2c(n1)CCCC2)NCCCN1CCCC1 | - | - | - | 134 | 41 | - | - | - | - | -
O=C(Nc1cccc(NC(=O)c2ncn[nH]2)c1)c1cccc(Cl)c1 | - | - | - | - | - | . | . | . | . | .
COCC(=O)N/N=C(\C)CC(=O)NCc1ccco1 | - | - | - | - | - | . | . | . | . | .
C#CCOCCOCCOCCNc1nc(N2CCN(C(=O)[C@H](Cc3ccc(O)cc3)n3cc([C@@H](N)C(C)CC)nn3)CC2)nc(N2CCN(C(=O)[C@H](Cc3cc4ccccc4[nH]3)n3cc([C@@H](N)CC(C)C)nn3)CC2)n1 (some centres undefined) | 73 | 76 | - | 224 | 47 | 231 | 117 | - | - | - | Casp3 UBC13 ctr=-;UBC13 confirm=56
C#CCOCCOCCOCCNc1nc(N2CCN(C(=O)[C@H](CCC(=O)O)n3cc(C(N)CC(C)C)nn3)CC2)nc(N2CCN(C(=O)[C@H](Cc3cc4ccccc4[nH]3)n3cc(C(N)CC(C)C)nn3)CC2)n1 (some centres undefined) | - | - | - | - | - | . | . | . | . | .
CN1CCN(c2ccc(NC(=O)c3ccc(-c4ccc(Br)cc4)o3)cc2)CC1 | - | - | - | 168 | 45 | - | - | - | 42 | - | Apaf1 inh interf=-
Cc1ccc(S(=O)(=O)NCc2ccc3c(c2)cc(C)n3C)cc1 | - | - | 71[inhibitor] | 51[inhibitor] | 51 | - | - | - | - | -
Cc1ccc(C(NC(=O)C(C)C)c2cc([N+](=O)[O-])c3cccnc3c2O)cc1 (centres undefined) | - | - | - | - | - | . | . | . | . | .
NNC(=O)CS(=O)(=O)c1ccc(Cl)cc1 | - | - | - | - | - | . | . | . | . | .
C/C(=N\NC(=O)Cc1ccc(Cl)cc1)c1ccccc1O | - | - | - | - | - | . | . | . | . | .
Cc1cc(C(=O)N/N=C/c2ccc(-c3cccc(Cl)c3Cl)o2)n[nH]1 | - | - | - | - | - | . | . | . | . | .
CCN(CC)CCOC(=O)c1ccc(N/C=C(/C#N)c2nc(-c3ccc4c(c3)OCO4)cs2)cc1 | - | 108 | 22[inhibitor] | 58[inhibitor] | 60 | - | - | 39 | 63 | - | Casp3 UBC13 ctr=-;UBC13 confirm=132;Apaf1 inh interf=-
COc1ccc(-c2coc3cc(O[C@@H]4O[C@H](CO)[C@@H](O)[C@H](O)[C@H]4O)ccc3c2=O)cc1 | . | - | . | . | - | . | . | . | . | .
CC(CN1CCOCC1)OC(=O)c1cccc(Cl)c1 (centres undefined) | - | - | - | - | - | . | . | . | . | .
Nc1c(C(=O)CSc2nc3ccccc3o2)c(=O)[nH]c(=O)n1C1CC1 | . | - | . | . | - | . | . | . | . | .
CCC1Oc2ccc(C)cc2N(CC(=O)NCC2CCCO2)C1=O (centres undefined) | - | - | - | - | - | . | . | . | . | .
C#CCOCCOCCOCCNc1nc(N2CCN(C(=O)[C@H](Cc3cc4ccccc4[nH]3)n3cc([C@@H](N)C(C)CC)nn3)CC2)nc(N2CCN(C(=O)[C@H](CCCCN)n3cc([C@@H](N)CC(C)C)nn3)CC2)n1 (some centres undefined) | 95 | 98 | - | 247 | 41 | 232 | 89 | - | - | - | Casp3 UBC13 ctr=-;UBC13 confirm=116
CC(=O)[C@]1(O)Cc2c(O)c3c(c(O)c2[C@@H](O[C@H]2C[C@H](N)[C@H](O)[C@H](C)O2)C1)C(=O)c1ccccc1C3=O | 30 | - | - | 25 | 47 | - | - | - | - | -
